PubChem BioAssay
The source made the active and inactive calls.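 Rule for the calls, unless noted: active = current rise at least 3 SD above the untreated control mean in each of two repeat wells; inactive = the rest.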

Tests used:
[1] = thallium flux activation in parental CHO cells, counter-screen for KCNQ1 potentiator project (AID 493006;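 active = duplicate-averaged activation above buffer control mean plus 5 SD of those controls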;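 for activation: fluorescence ratio of max minus min over baseline after K+ and Tl+ depolarization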); conditions: parental CHO-K1 cells, FluxOR thallium flux, at 10 µM; stronger effect = higher value
Outline: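 Material: parental CHO-K1 cells, FluxOR dye-loaded; Also added: Potassium/thallium depolarization pulse; Schedule: overnight 37 °C plating, 90 min dye, 20 min dark compound; Signal: kinetic FluxOR fluorescence, 10 s baseline, 110 s after stimulus.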

[2] = target: Potassium voltage-gated channel subfamily KQT member 1 (Homo sapiens) (UniProt P51787); experiment: KCNQ1 potassium channel potentiators, confirmation, FluxOR thallium flux, CHO cells, duplicates (AID 493007;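 active = potentiation averaged over duplicate wells exceeding buffer-only control mean by more than 3 SD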;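 for outcome: cells depolarized by a potassium plus thallium sulfate stimulus after compound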); conditions: KCNQ1 cell line, FluxOR thallium flux fluorescence, at 10 µM; stronger effect = higher value, % of reference activator effect, buffer zero
Sequence of Potassium voltage-gated channel subfamily KQT member 1 (Homo sapiens) (P51787 whole entry, looked up): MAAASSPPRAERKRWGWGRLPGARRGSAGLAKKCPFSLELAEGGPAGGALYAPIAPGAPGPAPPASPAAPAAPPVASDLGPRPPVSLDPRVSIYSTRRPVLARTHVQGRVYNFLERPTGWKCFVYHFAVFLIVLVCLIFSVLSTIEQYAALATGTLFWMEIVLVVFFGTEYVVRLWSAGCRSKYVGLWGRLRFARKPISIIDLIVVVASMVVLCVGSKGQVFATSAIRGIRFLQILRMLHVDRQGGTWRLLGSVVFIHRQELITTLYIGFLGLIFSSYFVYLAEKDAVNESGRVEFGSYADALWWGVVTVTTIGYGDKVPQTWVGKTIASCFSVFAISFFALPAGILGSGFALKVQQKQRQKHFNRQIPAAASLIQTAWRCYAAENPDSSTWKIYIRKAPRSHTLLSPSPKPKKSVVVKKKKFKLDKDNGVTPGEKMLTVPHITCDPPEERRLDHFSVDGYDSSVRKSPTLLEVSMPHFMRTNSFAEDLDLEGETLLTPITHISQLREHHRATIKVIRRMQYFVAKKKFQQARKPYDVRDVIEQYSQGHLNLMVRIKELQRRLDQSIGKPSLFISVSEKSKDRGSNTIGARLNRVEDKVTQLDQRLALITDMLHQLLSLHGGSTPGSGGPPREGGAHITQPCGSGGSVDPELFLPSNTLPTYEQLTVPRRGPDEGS
Outline: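 System: KCNQ1-expressing CHO cell line; technique: kinetic thallium influx fluorescence with FluxOR dye, 10 s baseline, 110 s post-stimulus; timing: dye 90 min then compound 20 min, both at room temperature; controls: buffer-only wells as 0% and R-L3 activator as 100%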

[3] = target: Potassium voltage-gated channel subfamily KQT member 2 (Rattus norvegicus) (UniProt O88943); experiment: rat KCNQ2 channel potentiation, selectivity assay for KCNQ1 potentiator project, KCNQ2-CHO-K1 cells (AID 493009;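 active = mean duplicate potentiation above the buffer control mean plus 5 SD of buffer wells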;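 note: assay conditions were tuned for KCNQ1 rather than KCNQ2 modulators; signal is max minus min fluorescence divided by baseline after thallium stimulus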); conditions: FluxOR thallium flux fluorescence, at 10 µM; stronger effect = higher value, scaled: buffer 0, activator control 100
Sequence of Potassium voltage-gated channel subfamily KQT member 2 (Rattus norvegicus) (O88943 whole entry, looked up): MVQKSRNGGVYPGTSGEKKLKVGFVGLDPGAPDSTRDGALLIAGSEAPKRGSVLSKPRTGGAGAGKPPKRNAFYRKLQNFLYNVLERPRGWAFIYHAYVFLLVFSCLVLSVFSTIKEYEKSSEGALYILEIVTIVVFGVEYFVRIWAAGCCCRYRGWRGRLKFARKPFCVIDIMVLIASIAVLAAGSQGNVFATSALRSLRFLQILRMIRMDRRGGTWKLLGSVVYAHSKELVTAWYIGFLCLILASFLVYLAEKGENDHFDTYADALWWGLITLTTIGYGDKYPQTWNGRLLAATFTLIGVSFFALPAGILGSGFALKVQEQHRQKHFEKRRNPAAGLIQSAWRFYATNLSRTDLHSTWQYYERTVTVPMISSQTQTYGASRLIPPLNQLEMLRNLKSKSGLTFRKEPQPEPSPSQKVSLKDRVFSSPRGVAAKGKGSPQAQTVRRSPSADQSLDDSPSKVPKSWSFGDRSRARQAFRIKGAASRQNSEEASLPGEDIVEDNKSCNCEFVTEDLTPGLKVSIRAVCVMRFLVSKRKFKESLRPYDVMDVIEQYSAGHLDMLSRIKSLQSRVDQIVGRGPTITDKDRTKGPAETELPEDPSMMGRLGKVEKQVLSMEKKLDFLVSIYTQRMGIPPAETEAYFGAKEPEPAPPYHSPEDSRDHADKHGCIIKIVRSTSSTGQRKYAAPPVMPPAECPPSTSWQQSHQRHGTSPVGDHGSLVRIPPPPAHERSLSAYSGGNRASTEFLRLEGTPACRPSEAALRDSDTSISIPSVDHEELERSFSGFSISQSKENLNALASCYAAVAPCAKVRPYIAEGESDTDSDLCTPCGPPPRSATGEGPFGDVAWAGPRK

[4] = target: Potassium voltage-gated channel subfamily KQT member 1 (Homo sapiens) (UniProt P51787); experiment: KCNQ1 channel current potentiators, confirmation, orthogonal assay for KCNQ1 potentiator project, IonWorks patch clamp, KCNQ1-CHO cells (AID 493184); conditions: automated patch clamp current, at 10 µM; stronger effect = higher value;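 for current potentiation: percent change of the same well's current before compound addition so 0% = no change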
Outline: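 Test system: KCNQ1-expressing CHO cells. Medium: pH 7.4 external bath. Probe or stimulus: voltage step from -90 mV holding to +40 mV, 2,000 ms. Compound: 10 µM final, single point. Detection: automated perforated-patch electrophysiology. Read-out: percent current increase versus pre-compound level. Repeats: two replicates.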

Row | Compound | activation [1] | potentiation [2] | potentiation [3] | outcome [4] | outcome [1] | outcome [2] | outcome [3] | current potentiation [4]
1 | Cc1cc(Nc2cc(N3CCN(C)CC3)nc(Sc3ccc(NC(=O)C4CC4)cc3)n2)n[nH]1 | 140% (active) | 30% (active) | 144% (active) | inactive |  |  |  | 
2 | O=C(NN1C(=O)C2C(c3ccccc3)C=CC(c3ccccc3)C2C1=O)c1ccncc1 (stereo not given) | 176% (active) | 18% (active) | 152% (active) | inactive |  |  |  | 
3 | O=c1oc2cc(OCCO)ccc2c2c1CCCC2 |  |  |  | inactive | inactive | inactive | inactive | 
4 | Oc1ccc(C[C@@H]2CNCCN2CCc2cc(C(F)(F)F)cc(C(F)(F)F)c2)cc1 |  |  |  | inactive | inactive | inactive | inactive | 
5 | COC(=O)c1ccc(C(=O)NC(=S)Nc2nc3c(s2)CCCC3)cc1 | 210% (active) | 169% (active) | 411% (active) | inactive |  |  |  | 
6 | Cc1ccccc1-n1c(C)cc(/C=N/NC(=O)c2ccncc2)c1C |  | 25% (active) | 165% (active) | inactive | inactive |  |  | 
7 | COc1ccc(OC)c(/C=C2\SC(=S)N(NS(=O)(=O)c3ccc(C)cc3)C2=O)c1 | 166% (active) | 102% (active) | 240% (active) |  |  |  |  | 47.4% (active)
8 | CCc1cc2c(=O)n(CCC(C)C)c(=S)[nH]c2s1 | 516% (active) | 228% (active) | 499% (active) | inactive |  |  |  | 
9 | CC(C)Cc1ccc(C(C)C(=O)Nc2ccc(O)cc2)cc1 (stereo not given) |  |  |  | inactive | inactive | inactive | inactive | 
10 | CC(C)N(C(=O)CSc1ncnc2sc(-c3ccccc3)cc12)C(C)C |  |  |  | inactive | inactive | inactive | inactive | 
11 | Cc1ccc(C)c(N(CC(=O)NC2CCCC2)C(=O)CCC(=O)Nc2nccs2)c1 |  |  |  | inactive | inactive | inactive | inactive | 
12 | N=C1S/C(=C\c2ccc(-c3cccc(Cl)c3)o2)C(=O)N1c1nccs1 |  | 19% (active) |  | inactive | inactive |  | inactive | 
13 | Cc1nn(-c2ccccc2)nc1C(=O)NNC(=O)c1cccc2ccccc12 |  | 53% (active) | 182% (active) | inactive | inactive |  |  | 
14 | Cc1cccc(/C=C/C(=O)c2cc(Br)ccc(=O)c2O)c1 | 170% (active) | 90% (active) | 254% (active) | inactive |  |  |  | 
15 | COc1ccc(NC(=O)[C@@H]2CC=C[C@@H]3CCN(C4CCCCC4)C(=O)[C@@H]32)cc1 |  |  |  | inactive | inactive | inactive | inactive | 
16 | Cc1ccc(Cc2cnc(N3C(=N)SC(c4ccccc4)C3=O)s2)cc1 (stereo not given) |  |  |  | inactive | inactive | inactive | inactive | 
17 | CCC1CCCCN1S(=O)(=O)c1ccc(NC(=O)c2cccnc2)cc1 (stereo not given) |  |  |  | inactive | inactive | inactive | inactive | 
18 | CN(C)c1nc(=Nc2cccc(Cl)c2)ss1 | 312% (active) | 119% (active) | 273% (active) | inactive |  |  |  | 
19 | COc1ccc(Cl)cc1NC(=O)CNc1ccc(F)cc1C |  |  |  | inactive | inactive | inactive | inactive | 
20 | O=C(NC(=S)N1CCN(c2ccc([N+](=O)[O-])cc2Cl)CC1)c1ccco1 |  |  |  | inactive | inactive | inactive | inactive | 

Row | Compound | activation [1] | potentiation [2] | potentiation [3] | outcome [4] | outcome [1] | outcome [2] | outcome [3] | current potentiation [4]
21 | O=C(COc1ccccc1Cl)N(Cc1cccs1)C1CCS(=O)(=O)C1 (stereo not given) |  |  |  | inactive | inactive | inactive | inactive | 
22 | CCCOc1ccccc1Cn1c(=O)oc2ccc(C)cc21 |  |  |  | inactive | inactive | inactive | inactive | 
23 | CC1(C)CC2CC(C)(CN2C(=S)NC(=O)c2ccccc2Cl)C1 (stereo not given) | 341% (active) | 154% (active) | 426% (active) | inactive |  |  |  | 
24 | CC(=O)c1ccc(N2CCN(C(=O)c3ccc(NC(=O)C4CCCO4)cc3)CC2)cc1 (stereo not given) |  |  |  | inactive | inactive | inactive | inactive | 
25 | O=C(COc1cccnc1[N+](=O)[O-])Nc1cccc(S(=O)(=O)N2CCCCC2)c1 |  |  |  | inactive | inactive | inactive | inactive | 
26 | CN(C)/C=N/S(=O)(=O)c1cccn1-c1ncc(C(F)(F)F)cc1Cl |  |  |  | inactive | inactive | inactive | inactive | 
27 | NC(=O)c1cccc(N=Cc2cc(Cl)cc(Cl)c2O)c1 | 178% (active) | 25% (active) | 154% (active) | inactive |  |  |  | 
28 | Cc1ccc(-c2csc3nc[nH]c(=S)c23)cc1 | 308% (active) | 124% (active) | 300% (active) | inactive |  |  |  | 
29 | CC(C)Cn1c(=O)c(C(=O)N/N=C/c2cccc(F)c2)c(O)c2ccccc21 |  |  |  | inactive | inactive | inactive | inactive | 
30 | N#CCn1c(CCl)nc2ccccc2c1=O |  |  |  | inactive | inactive | inactive | inactive | 
31 | CCOC(=O)c1ccc(Oc2nc(NC(C)(C)C)nc(N(C)C)n2)cc1 |  |  |  | inactive | inactive | inactive | inactive | 
32 | COC(=O)c1ccc(CNC(=O)c2ccc(COc3ccccc3)cc2)cc1 |  |  |  | inactive | inactive | inactive | inactive | 
33 | Cc1cc(O)ccc1N=Cc1c(C(F)(F)F)[nH][nH]c1=O |  |  |  | inactive | inactive | inactive | inactive | 
34 | CCCNC1=CC(=O)CC(C)(C)C1 |  |  |  | inactive | inactive | inactive | inactive | 
35 | O=c1c2cc(Cl)ccc2nc(-c2ccc([N+](=O)[O-])cc2)n1O | 445% (active) | 193% (active) | 456% (active) | inactive |  |  |  | 
36 | CCC(CC)C1=NN2C(=N)/C(=C\c3cc(C)n(-c4cccc(C)c4)c3C)C(=O)N=C2S1 |  |  |  | inactive | inactive | inactive | inactive | 
37 | Cc1ccccc1C(=O)NC1CC(C)(C)NC(C)(C)C1 |  |  |  | inactive | inactive | inactive | inactive | 
38 | O=C1NC(=S)SC1=C1CCCC1 | 142% (active) | 24.5% (active) | 166% (active) | inactive |  |  |  | 
39 | Oc1c(Cl)cc(Cl)cc1C=Nc1ccc2c(c1)OCCO2 | 174% (active) | 25.5% (active) |  | inactive |  |  | inactive | 
40 | O=C(NC(=S)NC1CCCc2ccccc21)c1ccco1 (stereo not given) | 188% (active) | 122% (active) | 272% (active) | inactive |  |  |  | 

Row | Compound | activation [1] | potentiation [2] | potentiation [3] | outcome [4] | outcome [1] | outcome [2] | outcome [3] | current potentiation [4]
41 | CCOC(=O)c1n[nH]n2c1nc(=S)c1ccccc12 | 260% (active) | 54.5% (active) | 246% (active) | inactive |  |  |  | 
42 | S=c1nc[nH]c2c1cnn2-c1ccccc1 | 168% (active) | 29.5% (active) | 222% (active) | inactive |  |  |  | 
43 | Cc1ccc(C(=O)CC(=O)COc2ccc(Cl)cc2)cc1 |  | 184% (active) | 252% (active) | inactive | inactive |  |  | 
44 | Cc1ccc(-c2ccnc(=S)[nH]2)cc1 |  |  |  | inactive | inactive | inactive | inactive | 
45 | Cc1cc(C)nc(CCNC(=O)c2cc(COc3ccccc3)on2)n1 |  |  |  | inactive | inactive | inactive | inactive | 
46 | CCn1c(=S)[nH]c2scc(-c3cccs3)c2c1=O | 548% (active) | 246% (active) | 528% (active) | inactive |  |  |  | 
47 | O=C(NC1CC1)C1=NOC(CNc2ncc(C(F)(F)F)cc2Cl)C1 (stereo not given) |  |  |  | inactive | inactive | inactive | inactive | 
48 | CC(C)(C)C1C/C(=C/c2ccccn2)C(=O)/C(=C/c2ccccn2)C1 (stereo not given) |  |  |  | inactive | inactive | inactive | inactive | 
49 | Cc1sc(NC(=O)c2ccccc2)c(C(c2ccc(Cl)cc2)N2CCN(CCO)CC2)c1C (stereo not given) |  |  |  | inactive | inactive | inactive | inactive | 
50 | CC1CCc2c(sc(NS(=O)(=O)c3ccccc3)c2C(=O)OC(C)C)C1 (stereo not given) | 284% (active) | 156% (active) | 380% (active) | inactive |  |  |  | 
51 | O=C(COc1ccc2ccccc2c1)NNC(=O)[C@@H]1CCCC[C@@H]1C(=O)O |  |  |  | inactive | inactive | inactive | inactive | 
52 | CCN(CC)C(=O)c1[nH]cnc1C(=O)NCC(=O)OC(C)(C)C |  |  |  | inactive | inactive | inactive | inactive | 
53 | CC(C)NC(=O)/C(=C/c1cn(-c2ccccc2)nc1-c1cccc([N+](=O)[O-])c1)NC(=O)c1ccccc1 |  |  |  | inactive | inactive | inactive | inactive | 
54 | CC1CC(C)CN(Cc2nc(N)nc(Nc3ccc4ccccc4c3)n2)C1 (stereo not given) | 170% (active) | 43.5% (active) | 165% (active) | inactive |  |  |  | 
55 | Cc1ccc(-c2csc(=S)[nH]2)cc1 | 628% (active) | 189% (active) | 643% (active) | inactive |  |  |  | 
56 | Cc1cc(C(=O)CSc2nnc(N)s2)c(C)n1C1CC1 |  |  |  | inactive | inactive | inactive | inactive | 
57 | COc1ccc(S(=O)(=O)Nc2cccc3ccc(O)cc23)cc1 |  |  |  | inactive | inactive | inactive | inactive | 
58 | COC(=O)c1ccccc1NC(=O)Cn1c(=O)n(Cc2ccccc2)c(=O)c2c(C)c(C)sc21 |  |  |  | inactive | inactive | inactive | inactive | 
59 | Cc1ccc(-c2nc3ncccc3o2)cc1NC(=O)c1cccnc1 |  |  |  | inactive | inactive | inactive | inactive | 
60 | Cc1ccc(SCC2(O)CCN(S(=O)(=O)c3ccc(Cl)cc3)CC2)cc1 |  |  |  | inactive | inactive | inactive | inactive | 
